# Experimental data reported in ChEMBL document CHEMBL2062418, “C3-heteroaroyl cannabinoids as photolabeling ligands for the CB2 cannabinoid receptor” (Bioorg Med Chem Lett, 2012).
# Key:
# Cannabinoid receptor 2 [1] = target: Cannabinoid receptor 2 (Homo sapiens, UniProt P34972); test: Displacement of [3H]CP-55,940 from human CB2 receptor expressed in HEK293 cells; format: cell-based
# How it was run: (§1)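 Competition binding with [3H]CP-55,940 on rat brain membranes (CB1) or on membranes from HEK293 cells expressing mouse or human CB2. Screened first at two points in triplicate. Where that screen gave Ki below 1000 nM, Ki was taken from one 8-point experiment run in triplicate.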
# Cannabinoid receptor 2 [2] = target: Cannabinoid receptor 2 (Mus musculus, UniProt P47936); test: Displacement of [3H]CP-55,940 from mouse CB2 receptor expressed in HEK293 cells; format: cell-based; how it was run: as §1
# Cannabinoid receptor 1 = Cannabinoid receptor 1 (Rattus norvegicus, UniProt P20272); test: Displacement of [3H]CP-55,940 from rat brain CB1 receptor; how it was run: as §1
# [3] = Selectivity ratio of Ki for rat CB1 receptor to Ki for mouse CB2 receptor
# [4] = target: Cannabinoid receptor 2 (Mus musculus) (UniProt P47936); conditions: HEK293, 342 nM
# Chain of Cannabinoid receptor 2 (Mus musculus) (P47936 whole entry): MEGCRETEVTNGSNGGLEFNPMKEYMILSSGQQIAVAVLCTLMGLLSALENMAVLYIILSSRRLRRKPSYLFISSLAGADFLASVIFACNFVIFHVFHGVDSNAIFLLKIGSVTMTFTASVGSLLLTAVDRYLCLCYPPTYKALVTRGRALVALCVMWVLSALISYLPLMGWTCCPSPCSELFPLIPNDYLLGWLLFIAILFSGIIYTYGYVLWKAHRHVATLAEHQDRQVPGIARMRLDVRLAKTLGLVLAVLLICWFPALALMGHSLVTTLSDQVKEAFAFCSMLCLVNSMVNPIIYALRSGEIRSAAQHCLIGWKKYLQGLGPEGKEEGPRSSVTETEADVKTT
# Chain of Cannabinoid receptor 2 (Mus musculus, UniProt P47936) (P47936 whole entry): as above
# Chain of Cannabinoid receptor 1 (P20272 whole entry): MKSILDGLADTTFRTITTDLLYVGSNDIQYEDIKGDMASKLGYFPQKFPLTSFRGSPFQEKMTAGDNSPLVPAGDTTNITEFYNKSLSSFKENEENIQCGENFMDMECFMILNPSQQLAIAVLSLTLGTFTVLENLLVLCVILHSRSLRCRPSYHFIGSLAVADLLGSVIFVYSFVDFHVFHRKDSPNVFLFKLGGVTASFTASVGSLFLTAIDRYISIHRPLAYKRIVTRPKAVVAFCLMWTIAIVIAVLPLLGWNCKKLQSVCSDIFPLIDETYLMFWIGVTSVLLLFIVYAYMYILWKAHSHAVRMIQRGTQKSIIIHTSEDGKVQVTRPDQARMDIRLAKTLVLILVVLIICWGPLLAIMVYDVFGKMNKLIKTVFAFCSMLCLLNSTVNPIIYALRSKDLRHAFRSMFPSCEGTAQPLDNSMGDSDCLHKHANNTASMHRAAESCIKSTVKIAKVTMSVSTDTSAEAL
# Chain of Cannabinoid receptor 2 (Homo sapiens, UniProt P34972) (P34972 whole entry): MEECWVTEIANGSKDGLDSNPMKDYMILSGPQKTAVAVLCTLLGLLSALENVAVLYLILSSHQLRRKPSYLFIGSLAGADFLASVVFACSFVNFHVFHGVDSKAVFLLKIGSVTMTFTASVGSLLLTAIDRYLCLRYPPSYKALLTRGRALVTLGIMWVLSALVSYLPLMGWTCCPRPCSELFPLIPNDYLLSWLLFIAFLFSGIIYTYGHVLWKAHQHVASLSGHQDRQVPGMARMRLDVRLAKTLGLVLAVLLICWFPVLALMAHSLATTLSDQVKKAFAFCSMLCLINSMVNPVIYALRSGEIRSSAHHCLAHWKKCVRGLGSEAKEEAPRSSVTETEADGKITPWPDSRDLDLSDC
Compound,Ki (Cannabinoid receptor 2 [1]) [nM],Ki (Cannabinoid receptor 2 [2]) [nM],Ki (Cannabinoid receptor 1) [nM],Ratio Ki [3],Bmax [4] [%]
CC1(C)Oc2cc(C(=O)c3ccncc3)cc(O)c2[C@@H]2C[C@H](O)CC[C@H]21,> 1000,> 1000,> 1000,–,–
CC1(C)Oc2cc(C(=O)c3cccc(F)c3)cc(O)c2[C@@H]2C[C@H](O)CC[C@H]21,–,370,460,–,–
CC1(C)Oc2cc(C(=O)c3ccsc3)cc(O)c2[C@@H]2C[C@H](O)CC[C@H]21,1550,525,1040,–,–
CC1(C)Oc2cc(C(=O)c3cccnc3)cc(O)c2[C@@H]2C[C@H](O)CC[C@H]21,> 1000,> 1000,> 1000,–,–
CC1(C)Oc2cc(C(=O)c3ccccc3)cc(O)c2[C@@H]2C[C@H](O)CC[C@H]21,587,247,968,–,–
CC1(C)Oc2cc(C(=O)c3cccc(C(F)(F)F)c3)cc(O)c2[C@@H]2C[C@H](O)CC[C@H]21,37.3,45.8,61.7,–,–
CC1(C)Oc2cc(C(=O)c3ccncc3F)cc(O)c2[C@@H]2C[C@H](O)CC[C@H]21,–,> 1000,> 1000,–,–
CC1(C)Oc2cc(C(=O)c3cncs3)cc(O)c2[C@@H]2C[C@H](O)CC[C@H]21,–,> 1000,> 1000,–,–
CC1(C)Oc2cc(C(=O)c3ccccn3)cc(O)c2[C@@H]2C[C@H](O)CC[C@H]21,> 1000,> 1000,> 1000,–,–
Cn1cc(C(=O)c2cc(O)c3c(c2)OC(C)(C)[C@@H]2CC[C@@H](O)C[C@@H]32)c2ccccc21,3010,406,3270,–,–
CC1(C)Oc2cc(C(=O)c3ccoc3)cc(O)c2[C@@H]2C[C@H](O)CC[C@H]21,–,> 1000,> 1000,–,–
CC1(C)Oc2cc(C(=O)c3cc4ccccc4s3)cc(O)c2[C@@H]2C[C@H](O)CC[C@H]21,113,152,157,–,–
CC1(C)Oc2cc(C(=O)c3cc4ccccc4o3)cc(O)c2[C@@H]2C[C@H](O)CC[C@H]21,209,163,1360,–,–
CC1(C)Oc2cc(C(=O)c3ccco3)cc(O)c2[C@@H]2C[C@H](O)CC[C@H]21,–,> 1000,> 1000,–,–
CC1(C)Oc2cc(C(=O)c3csc4ccccc34)cc(O)c2[C@@H]2C[C@H](O)CC[C@H]21,125,34.2,1250,37,67
CC1(C)Oc2cc(C(=O)c3c[nH]c4ccccc34)cc(O)c2[C@@H]2C[C@H](O)CC[C@H]21,159,60.4,1050,17,–
CC1(C)Oc2cc(C(=O)c3cccs3)cc(O)c2[C@@H]2C[C@H](O)CC[C@H]21,–,> 1000,> 1000,–,–
CC1(C)Oc2cc(C(=O)c3coc4ccccc34)cc(O)c2[C@@H]2C[C@H](O)CC[C@H]21,118,169,2880,17,–
CC1(C)Oc2cc(C(=O)c3cscn3)cc(O)c2[C@@H]2C[C@H](O)CC[C@H]21,> 1000,> 1000,> 1000,–,–
